Where a SMILES comes first, the peptide text is derived from it.
Experiments:
Bos taurus [1] = species: Bos taurus; assay: Enhancement of [3H]ADTN to dopamine receptors at concentration of 100 nM
How it was run: (§1)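 Bovine caudate homogenized in 50 mM Tris-HCl pH 7.7 and spun twice at 40000 g. Pellet taken up in 50 mM Tris pH 7.1 with 0.1% ascorbic acid, 120 mM NaCl, 5 mM KCl, 2 mM CaCl2 and 10 μM pargyline. 0.4-0.6 mg protein incubated with 8 nM [3H]ADTN ± peptide (1, 10 or 100 nM), triplicate, 37 °C. Bound ligand collected by GF/B filtration and counted by scintillation.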

Bos taurus [2] = species: Bos taurus; assay: Enhancement of [3H]ADTN to dopamine receptors at concentration of 10 nM; how it was run: as §1
Bos taurus [3] = species: Bos taurus; assay: Enhancement of [3H]-ADTN to dopamine receptors at concentration of 1 nM; how it was run: as §1

- Enhancement (Bos taurus [1]): 46.2%
- Enhancement (Bos taurus [2]): 28%
- Enhancement (Bos taurus [3]): 16%
SMILES: CC(C)C[C@H](NC(=O)[C@@H]1CCCN1)C(=O)NCC(N)=O (H-Pro-Leu-Gly-NH2)

From ChEMBL document CHEMBL1123254, “Dopamine receptor modulation by Pro-Leu-Gly-NH2 analogues possessing cyclic amino acid residues at the C-terminal position” (J Med Chem, 1986)
